Rows were chosen to be rich in hits. Some 2.8% of all compounds tested hit in one or more screens of this group.
E-selectin induc: induces E-selectin expression in human endothelial cells; P16581; HUVEC E-selectin immunofluorescence imaging; normalized: neutral wells 0, TNF-alpha wells 100; activation, % at 7.58 µM; 260,000 tested, 0.37% active; AID 686992;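 active means mean E-selectin-positive cell signal at least 10% of the positive control, reached in at least 60% of replicates, without over 20% cell loss; inconclusive means no rule given, readout overlaps actives, possibly toxicity-flagged; inactive means the rest, including those meeting only one limit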
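System: HUVEC, human umbilical vein endothelial cells; quantity: 3,000 cells/well; buffer or medium: EGM-2 medium, gelatin-coated wells; dosing: single-point compound dose; detection: immunofluorescence imaging; evaluation: % PE-positive cells; benchmarks: TNF-alpha, DMSO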
SIRT5 block: blocks human SIRT5 desuccinylation of peptide. Q9NXA8. Purified SirT5, succinyl-peptide AMC, trypsin-coupled fluorescence. inhibition, % at 15 µM. 330,000 tested, 1.1% active. AID 652115; in the data active means inhibition above about 15%; inconclusive means no clear call, values can overlap the other calls
DENV2 CPE: DENV2-induced cell death inhibition; DENV2-infected cells, cytopathic effect rescue, plate reader; CPE inhibition, % at 9.99 µM; 350,000 tested, 1.7% active; AID 651640; in the data active means CPE inhibition above about 20%, passing the limit was not always enough; inconclusive means no clear call, values can overlap the other calls; tested in BHK-21 cells
Each line names hits and unclear results; the compound was inactive in the other large screens.

CCC[C@H]1CC(=O)C=C(c2ccsc2)ON1C(=O)OC(C)(C)C	SIRT5 block 21.5
COc1cc2c(c(OC)c1OC)[C@@]1(c3ccccc3)CCCC[C@H]1[C@@H]2NC(=O)C(F)(F)F	DENV2 CPE 24.0
O=C(C1CC1)N1CCCCN2[C@H](CO)[C@@H](c3ccc(C#CC4(O)CCCC4)cc3)[C@H]2C1	DENV2 CPE inconclusive (no result: E-selectin induc)
C[C@H](CO)N1C[C@H](C)[C@H](CN(C)C)OCCCC[C@H](C)Oc2ccc(NS(=O)(=O)c3ccc(F)cc3)cc2C1=O	none
CC1=C(C(=O)OCC(Br)(Br)Br)C(c2cccc([N+](=O)[O-])c2)NC(=O)N1CCCC(=O)O (stereo not drawn)	SIRT5 block 23
Cc1noc(C)c1NC(=O)N(C)C[C@H]1Oc2c(NS(=O)(=O)c3ccc(F)cc3)cccc2C(=O)N([C@@H](C)CO)C[C@@H]1C	none
COc1ccc(OC)c(S(=O)(=O)N/N=C(/C)c2c[nH]c3ccccc23)c1	none
O=C([C@H]1[C@H](CO)[C@H]2Cn3c(cccc3=O)[C@@H]1N2C(=O)CC1CC1)N1CCCCC1	none
O=C(Nc1ccc(CN2CCOCC2)cc1)c1cc(Br)ccc1Cl	none
O=C(c1ccncc1)N1CC2(C1)[C@H](c1ccccc1)[C@H](CO)N2CC1CC1	none
C[C@H]1CN([C@@H](C)CO)S(=O)(=O)c2ccc(C3=CCCCC3)cc2O[C@H]1CN(C)Cc1ccccc1F	none (no result: E-selectin induc)
Cc1cccc(NC(=O)NNS(=O)(=O)c2ccc(F)cc2)c1	none (no result: DENV2 CPE)
CC(C)NC(=O)N(C)C[C@@H]1Oc2ccc(NS(=O)(=O)c3ccc(Cl)cc3)cc2CC(=O)N([C@H](C)CO)C[C@H]1C	none
C[C@H](CO)N1C[C@H](C)[C@H](CN(C)C(=O)c2ccccc2F)Oc2cc(-c3ccccc3)ccc2S1(=O)=O	none (no result: SIRT5 block, DENV2 CPE)
CO[C@@H]1CN(C)C(=O)c2ccc(NC(=O)Nc3ccccc3)cc2OC[C@H](C)N(C(C)=O)C[C@@H]1C	none
COc1ccc(CN(C)C[C@@H]2OCCCC[C@@H](C)Oc3ccc(N(C)C)cc3C(=O)N([C@H](C)CO)C[C@H]2C)cc1	none
COc1cccc(C#Cc2ccc([C@H]3[C@@H](CO)N4C(=O)CN(S(=O)(=O)c5ccccc5C)C[C@@H]34)cc2)c1	none
C[C@@H]1CCCCO[C@H](CN(C)C(=O)Cc2ccccc2)[C@H](C)CN([C@H](C)CO)C(=O)c2cc(NS(=O)(=O)c3ccc(Cl)cc3)ccc2O1	none
C[C@H]1CN([C@@H](C)CO)C(=O)Cc2cc(NC(=O)Cc3cn(C)c4ccccc34)ccc2O[C@@H]1CN(C)C(=O)Nc1cccc2ccccc12	DENV2 CPE 21.3
O=C(Nc1cccc(Cl)c1)N1[C@@H]2CNC[C@H]1C2c1ccc(/C=C/c2ccccc2)cc1 (stereo partly drawn)	none
O=C(N[C@H]1CC[C@@H](CCNC(=O)C2CCCC2)O[C@@H]1CO)c1ccccn1	none
CCC(=O)N(C)C[C@H]1Oc2cc(C3=CCCCC3)ccc2S(=O)(=O)N([C@@H](C)CO)C[C@H]1C	none (no result: SIRT5 block, DENV2 CPE)
CN1[C@@H]2c3ccc(-c4ccc(F)cc4)c(=O)n3C[C@@H]2[C@@H](CO)[C@@H]1C(=O)Nc1ccccc1	none
Cc1ccc(S(=O)(=O)N2C[C@@H](O)COC[C@H]3O[C@@H](CC(=O)NCCN4CCCCC4)CC[C@@H]32)cc1	DENV2 CPE 67.2
C[C@H](CO)N1C[C@H](C)[C@@H](CN(C)C(=O)C2CC2)Oc2ncc(C#CC3(O)CCCC3)cc2C1=O	none (no result: SIRT5 block, DENV2 CPE)
C[C@H]1CN([C@@H](C)CO)C(=O)Cc2cc(NC(=O)Cc3cn(C)c4ccccc34)ccc2O[C@H]1CN(C)Cc1ccc(C(F)(F)F)cc1	E-selectin induc 258.4
Cn1cnc(S(=O)(=O)N[C@@H]2CC[C@@H](CC(=O)NCC3CCCCC3)O[C@@H]2CO)c1	none
C[C@H](CO)N1C[C@H](C)[C@@H](CN(C)C(=O)Cc2ccccc2)OCCCC[C@H](C)Oc2ccc(NS(=O)(=O)c3ccc(Cl)cc3)cc2C1=O	none
C[C@@H]1CN([C@@H](C)CO)S(=O)(=O)c2ccc(C3=CCCC3)cc2O[C@@H]1CN(C)S(=O)(=O)c1ccc(F)cc1	none
N#Cc1cccc(-c2ccc3c(c2)[C@H]2[C@H](CCN2Cc2ccncc2)[C@H](CO)N3)c1	DENV2 CPE 50
C[C@@H]1CN([C@@H](C)CO)C(=O)c2cc(C#Cc3ccccc3)cnc2O[C@@H]1CN(C)C(=O)c1ccccc1F	none
CO[C@H]1CC[C@H]2CCN(C)C(=O)C[C@H](c3ccccc3)CN(C)C(=O)c3cccc(C#N)c3OC[C@@H]1O2	none
Cc1noc(C)c1NC(=O)N(C)C[C@H]1Oc2c(NS(=O)(=O)c3ccccc3)cccc2C(=O)N([C@@H](C)CO)C[C@H]1C	DENV2 CPE 28
COCC#Cc1cnc2c(c1)C(=O)N([C@H](C)CO)C[C@H](C)[C@@H](CN(C)C(=O)Cc1cccnc1)O2	none
COc1cccc(NC(=O)N2CC(=O)N3[C@H](CO)[C@H](c4ccc(C#CCC5CCCC5)cc4)[C@@H]3C2)c1	SIRT5 block 24
C[C@@H]1CCCCO[C@@H](CN(C)C(=O)CCC(F)(F)F)[C@H](C)CN([C@H](C)CO)C(=O)c2cc(NC(=O)c3ccncc3)ccc2O1	DENV2 CPE 21
